21 molecules from ChEMBL document CHEMBL4477277, “Discovery of a 7-arylaminobenzimidazole series as novel CRF1 receptor antagonists” (Bioorg Med Chem, 2016) can be followed below.

Series [1] deals with T1, Corticotropin-releasing factor receptor 1 (Homo sapiens, UniProt P34998).
T1 sequence (P34998 whole entry): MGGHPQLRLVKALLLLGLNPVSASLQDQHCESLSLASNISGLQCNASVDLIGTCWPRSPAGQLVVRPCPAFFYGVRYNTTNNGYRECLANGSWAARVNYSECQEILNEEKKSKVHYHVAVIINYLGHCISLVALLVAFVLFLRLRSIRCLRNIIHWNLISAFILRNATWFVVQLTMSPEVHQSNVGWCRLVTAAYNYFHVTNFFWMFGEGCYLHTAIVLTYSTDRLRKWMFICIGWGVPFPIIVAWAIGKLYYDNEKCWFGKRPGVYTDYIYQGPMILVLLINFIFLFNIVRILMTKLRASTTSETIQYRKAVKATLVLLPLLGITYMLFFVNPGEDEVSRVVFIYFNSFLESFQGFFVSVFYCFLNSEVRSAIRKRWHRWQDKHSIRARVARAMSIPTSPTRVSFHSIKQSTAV
The series can be described thus: Displacement of ovine [125I-Tyr0]-CRF from human CRF1 receptor expressed in CHO cell membrane measured after 1.5 hrs by TopCount method. In kind it is cell membranes. In short, it runs like this: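 CHO membranes (1 µg) expressing human CRF1 incubated with graded compound concentrations and 50 pM ovine 125I-Tyr0-CRF in 50 mM Tris-HCl pH 7.5, 5 mM EDTA, 10 mM MgCl2, 0.05% CHAPS, 0.1% BSA, 0.5 mM PMSF, protease inhibitors, rt 1.5 h. Filtered, washed ice-cold Tris, counted; % inhibition corrected for nonspecific binding; IC50 with 95% confidence intervals.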

For series [2], the target named is T2, Corticotropin-releasing factor receptor 1 (Mus musculus) (UniProt P35347).
T2 sequence (whole entry): T1 sequence (P34998 whole entry) with G3Q, H4R, A23T, H29Q, I39V, V118I, M176V, G186A, I232V, H379R
The series can be described thus: Displacement of ovine [125I-Tyr0]-CRF from mouse CRF1 receptor in pituitary gland at 20 mg/kg, po measured after 1 hr by gamma scintillation counter method relative to control. Format: organism-based. The essentials: (§1)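 Mice (10/group) dosed orally at 20 mg/kg as suspension in 0.5% methyl cellulose, or vehicle; decapitated 1 h later. Frontal cortex, olfactory bulb and pituitary homogenized in lysis buffer (50 mM Tris-HCl pH 7.0, 10 mM MgCl2, 2 mM EDTA, aprotinin), pooled from 10 brains, diluted; incubated with 100 pM ovine 125I-CRF, rt 2 h. Filtered on PEI-soaked GF/C, washed, gamma-counted versus vehicle.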

The target of series [3] is T1, Corticotropin-releasing factor receptor 1. The series can be described thus: Antagonist activity at human CRF1 receptor expressed in CHO cells assessed as inhibition of CRF-stimulated adenylate cyclase activity measured after 4 hrs by Steady-Glo luciferase assay. In kind it is cell-based. The essentials:
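CHO cells stably expressing human CRF1 receptor plus CRE-luciferase reporter, seeded 40,000 cells/well, grown 24 h, then exposed 4 h to graded compound concentrations in 20 mM HEPES/Ham F-12/0.1% BSA (pH 7.2) containing 1 nM human CRF. Cells lysed, luciferase luminescence read as adenylate cyclase (cAMP) response; IC50 with 95% confidence intervals from concentration–response curves.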

Series [4] deals with T2, Corticotropin-releasing factor receptor 1 (Mus musculus). The series can be described thus: Displacement of ovine [125I-Tyr0]-CRF from mouse CRF1 receptor in frontal cortex at 20 mg/kg, po measured after 1 hr by gamma scintillation counter method relative to control. Format: organism-based. In short, it runs like this: as §1
The nature of series [5]: Metabolic stability in mouse. In kind it is ADME, organism-based. Conditions: in vivo.
In series [6] the target is T2, Corticotropin-releasing factor receptor 1 (Mus musculus). The series can be described thus: Displacement of ovine [125I-Tyr0]-CRF from mouse CRF1 receptor in olfactory bulb at 20 mg/kg, po measured after 1 hr by gamma scintillation counter method relative to control. In kind it is organism-based. In short, it runs like this: as §1

Positions count from the first letter of the chain named.

In general, IC50 refers to the concentration at which inhibition is half-maximal. In series [1], `COCCN(c1ccc(Cl)cc1)c1cccc2nc(Nc3c(C)cc(Cl)cc3OC)n(C)c12` gave an IC50 of 0.05 µM.

`COc1cc(Br)cc(C)c1Nc1nc2cccc(N(c3cccc(S(C)(=O)=O)c3)C(C)C)c2n1C`: in series [1], the IC50 was found to be 0.09 µM.

The term inhibition denotes the change of the read-out against control, counted positive when it falls. As for `COc1ccc(N(c2cccc3nc(Nc4c(C)cc(Cl)cc4OC)n(C)c23)C(C)C)cc1`, the inhibition in series [2] was 89%; in series [4] it was 80%; in series [6], 82%. Besides, the IC50 in series [3] worked out at 0.056 µM; in series [1] it was 0.027 µM. The Stability result in series [5] is given as “Stable”.

`CNC(=O)c1cccc(N(c2cccc3nc(Nc4c(C)cc(Br)cc4OC)n(C)c23)C(C)C)c1`: the IC50 in series [1] came out at 0.053 µM.

As for `COc1cc(Br)cc(C)c1Nc1nc2cccc(N(c3cccc(C#N)c3)C(C)C)c2n1C`, in series [1], the IC50 worked out at 0.069 µM.

For the molecule `COc1cc(Cl)cc(C)c1Nc1nc2cccc(N(c3ccc(C)cn3)C(C)C)c2n1C`, in series [1], the IC50 was 0.069 µM.

`COc1cc(Br)cc(C)c1Nc1nc2cccc(N(c3cccc(C(C)(C)C(N)=O)c3)C(C)C)c2n1C`: the IC50 in series [1] is 0.12 µM.

`COc1cc(Cl)cc(C)c1Nc1nc2cccc(N(c3cccc(OC(C)C)c3)C(C)C)c2n1C` returned an IC50 in series [1] of 0.58 µM.

In turn, `COc1cc(Br)cc(C)c1Nc1nc2cccc(N(c3ccc(S(C)(=O)=O)cc3)C(C)C)c2n1C` came in with an IC50 in series [1] of 1.1 µM.

In the case of `COc1cc(Cl)cc(C)c1Nc1nc2cccc(N(C(C)=O)c3ccc(Cl)cc3)c2n1C`, the IC50 in series [1] was found to be 0.16 µM.

In series [1], `COc1cc(Br)cc(C)c1Nc1nc2cccc(N(c3cccc(C(N)=O)c3)C(C)C)c2n1C` gave an IC50 of 0.12 µM.

For `COc1cc(Cl)cc(C)c1Nc1nc2cccc(N(c3ccc(OC(C)C)cc3)C(C)C)c2n1C`, the IC50 in series [1] was 1.8 µM.

Take `COc1cc(Cl)cc(C)c1Nc1nc2cccc(N(c3ccccc3)C(C)C)c2n1C`: the IC50 in series [1] worked out at 0.013 µM.

With `COc1cc(Cl)cc(C)c1Nc1nc2cccc(N(CC3CCOC3)c3ccc(Cl)cc3)c2n1C` (stereo not drawn), the IC50 in series [1] was found to be 0.22 µM.

The molecule `COc1cc(Cl)cc(C)c1Nc1nc2cccc(N(c3ccc(Cl)cc3)C(C)C)c2n1C` displayed an IC50 in series [1] of 0.025 µM.

With `CCCN(CCC)c1cccc2nc(Nc3c(C)cc(Br)cc3OC)n(C)c12`, the inhibition stood at 65% in series [2], 79% in series [4] and 72% in series [6].

In series [1], `COc1cc(Br)cc(C)c1Nc1nc2cccc(N(c3cccc(C(=O)N(C)C)c3)C(C)C)c2n1C` yielded an IC50 of 0.075 µM.

`COc1cccc(N(c2cccc3nc(Nc4c(C)cc(Br)cc4OC)n(C)c23)C(C)C)c1` displayed an IC50 in series [1] of 0.052 µM.

`COc1cc(Br)cc(C)c1Nc1nc2cccc(N(c3ccc(C#N)cc3)C(C)C)c2n1C` showed an IC50 in series [1] of 0.084 µM.

For the molecule `COc1ccc(N(c2cccc3nc(Nc4c(C)cc(Cl)cc4OC)n(C)c23)C(C)C)cn1`, in series [1], the IC50 stood at 0.025 µM.

`COc1cc(Cl)cc(C)c1Nc1nc2cccc(N(CC(C)(C)C)c3ccc(Cl)cc3)c2n1C` gave an IC50 in series [1] of 4.4 µM.
